The results in this text go back to ChEMBL document CHEMBL2407049, “Cyclopeptide alkaloids: stereochemistry and synthesis of the precursors of discarines C and D and myrianthine A” (2013).

One assay has as its system Escherichia coli. The experiment in a line: Antibacterial activity against Escherichia coli ATCC 11103 assessed as concentration required to inhibit bacterial growth after 24 hrs by TLC assay. The format is functional. The essentials:
(§1)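 Direct TLC bioautography: compound amounts from 50 to 1.56 μg applied to precoated TLC plates, overlaid with Mueller Hinton or Sabouraud agar inoculated with microorganism suspension (10⁵ cfu mL⁻¹). Plates incubated 24 h at 37 °C, then stained with aqueous 2,3,5-triphenyltetrazolium chloride (1 mg mL⁻¹). The lowest amount giving an inhibition zone was recorded; <50 μg counted active. Triplicate.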

For the next assay, the system named is Candida dubliniensis. The experiment in a line: Antifungal activity against Candida dubliniensis SM 26 clinical isolate assessed as concentration required to inhibit fungal growth after 24 hrs by TLC assay. The format is functional. Put shortly:
as §1

The test system of another assay is Kocuria rhizophila. The experiment in a line: Antibacterial activity against Micrococcus luteus ATCC 9341 assessed as concentration required to inhibit bacterial growth after 24 hrs by TLC assay. The format is functional. The essentials:
as §1

The next assay has as its system Saccharomyces cerevisiae. The experiment in a line: Antifungal activity against Saccharomyces cerevisiae ATCC 2601 assessed as concentration required to inhibit fungal growth after 24 hrs by TLC assay. The format is functional. The essentials:
as §1

Assay [1] is described as follows: Antibacterial activity against Salmonella Setubal ATCC 19196 assessed as concentration required to inhibit bacterial growth after 24 hrs by TLC assay. The format is functional, Salmonella enterica subsp. enterica serovar Setubal. Put shortly: as §1
Another assay has as its system Candida tropicalis. The experiment in a line: Antifungal activity against Candida tropicalis ATCC 750 assessed as concentration required to inhibit fungal growth after 24 hrs by TLC assay. The format is functional. Put shortly: as §1
In a further assay the test system is Candida albicans. The experiment in a line: Antifungal activity against Candida albicans ATCC 10231 assessed as concentration required to inhibit fungal growth after 24 hrs by TLC assay. The format is functional. Put shortly:
as §1

In a further assay the test system is Cryptococcus neoformans. The experiment in a line: Antifungal activity against Cryptococcus neoformans ATCC 28952 assessed as concentration required to inhibit fungal growth after 24 hrs by TLC assay. The format is functional. The essentials: as §1
For another assay, the system named is Klebsiella pneumoniae. The experiment in a line: Antibacterial activity against Klebsiella pneumoniae ATCC 10031 assessed as concentration required to inhibit bacterial growth after 24 hrs by TLC assay. The format is functional. The essentials:
as §1

For the next assay, the system named is Staphylococcus aureus. In words: Antibacterial activity against Staphylococcus aureus ATCC 6538p assessed as concentration required to inhibit bacterial growth after 24 hrs by TLC assay. The format is functional. Put shortly:
as §1

Assay [2] deals with Staphylococcus epidermidis. In words: Antibacterial activity against Staphylococcus epidermidis ATCC 12228 assessed as concentration required to inhibit bacterial growth after 24 hrs by TLC assay. The format is functional. Put shortly: as §1

In the case of `CC(C)C[C@@H](C(=O)N[C@@H]1C(=O)N[C@@H](Cc2ccccc2)C(=O)N/C=C\c2ccc(cc2)O[C@H]1c1ccccc1)N(C)C`, the Activity (with Escherichia coli; in the assay with Candida dubliniensis; in the assay on Kocuria rhizophila; in the assay with Saccharomyces cerevisiae; in [1]; in the assay with Candida tropicalis) was above 50 µg in each case. Besides, the Activity (in the assay on Candida albicans; in the assay on Cryptococcus neoformans; in the assay with Klebsiella pneumoniae; in the assay on Staphylococcus aureus; in [2]) was above 50 µg in each case.
Take `COC(=O)[C@H](CC(C)C)NC(=O)[C@H](NC(=O)[C@@H](N)CC(C)C)[C@@H](O)c1ccccc1`: the Activity (in the assay on Escherichia coli; in the assay on Candida dubliniensis; with Kocuria rhizophila; in the assay on Saccharomyces cerevisiae; in assay [1]; with Candida tropicalis) was below 50 µg throughout. Moreover, the Activity (with Candida albicans; in the assay with Cryptococcus neoformans; with Klebsiella pneumoniae; in the assay with Staphylococcus aureus; in assay [2]) was below 50 µg throughout.
As for `COC(=O)[C@H](Cc1ccccc1)NC(=O)[C@@H](NC(=O)[C@@H](N)CC(C)C)[C@H](O)c1ccccc1`, the Activity with Escherichia coli was 1.5 µg; in the assay on Candida dubliniensis, below 50 µg; in the assay with Kocuria rhizophila, below 50 µg; in the assay with Saccharomyces cerevisiae, below 50 µg; in assay [1], below 50 µg; in the assay with Candida tropicalis it was below 50 µg. Besides, the Activity in the assay on Candida albicans is below 50 µg; in the assay on Cryptococcus neoformans, below 50 µg; with Klebsiella pneumoniae, below 50 µg; in the assay with Staphylococcus aureus, below 50 µg; in [2], above 50 µg.
For the molecule `CC[C@H](C)[C@H](NC(=O)[C@H](NC(=O)[C@@H](N)CC(C)C)[C@@H](O)c1ccccc1)C(=O)OC`, the Activity (with Escherichia coli; with Candida dubliniensis; with Kocuria rhizophila; in the assay on Saccharomyces cerevisiae; in assay [1]; with Candida tropicalis) was below 50 µg throughout. Besides, the Activity (in the assay on Candida albicans; in the assay with Cryptococcus neoformans; in the assay on Klebsiella pneumoniae; in the assay with Staphylococcus aureus; in assay [2]) was below 50 µg each time.
As for `COC(=O)[C@H](Cc1ccccc1)NC(=O)[C@H](NC(=O)[C@H](CC(C)C)N(C)C)[C@@H](O)c1ccccc1`, the Activity (in the assay on Escherichia coli; in the assay on Candida dubliniensis; in the assay on Kocuria rhizophila; in the assay on Saccharomyces cerevisiae; in assay [1]; in the assay on Candida tropicalis) was below 50 µg in each case. The Activity (in the assay with Candida albicans; in the assay with Cryptococcus neoformans; with Klebsiella pneumoniae; with Staphylococcus aureus; in [2]) was below 50 µg each time.
`COC(=O)[C@H](Cc1ccccc1)NC(=O)[C@H]([C@H](O)c1ccccc1)N1CN(C)[C@@H](CC(C)C)C1=O`: the Activity in the assay with Escherichia coli was above 50 µg; in the assay with Candida dubliniensis, below 50 µg; in the assay with Kocuria rhizophila it was below 50 µg; in the assay on Saccharomyces cerevisiae it was below 50 µg; in assay [1], 25 µg; with Candida tropicalis, below 50 µg. In addition, the Activity is below 50 µg in the assay with Candida albicans; below 50 µg with Cryptococcus neoformans; 50 µg with Klebsiella pneumoniae; below 50 µg in the assay with Staphylococcus aureus; 50 µg in [2].
Consider `CC[C@H](C)[C@@H]1NC(=O)[C@@H](NC(=O)[C@H](CC(C)C)N(C)C)[C@H](c2ccccc2)Oc2ccc(cc2)/C=C\NC1=O` (mixture of isomers), for which the Activity (in the assay with Escherichia coli; in the assay on Candida dubliniensis; with Kocuria rhizophila; with Saccharomyces cerevisiae; in [1]; in the assay on Candida tropicalis) was above 50 µg throughout. In addition, the Activity (in the assay with Candida albicans; in the assay on Cryptococcus neoformans; with Klebsiella pneumoniae; in the assay on Staphylococcus aureus; in [2]) was above 50 µg each time.
As for `CC(C)C[C@@H]1NC(=O)[C@@H](NC(=O)[C@H](CC(C)C)N(C)C)[C@H](c2ccccc2)Oc2ccc(cc2)/C=C\NC1=O` (mixture of isomers), the Activity (in the assay on Escherichia coli; in the assay on Candida dubliniensis; in the assay with Kocuria rhizophila; with Saccharomyces cerevisiae; in [1]; with Candida tropicalis) was above 50 µg in each case. Moreover, the Activity (in the assay on Candida albicans; in the assay on Cryptococcus neoformans; with Klebsiella pneumoniae; with Staphylococcus aureus; in assay [2]) was above 50 µg throughout.
In the case of `CC[C@H](C)[C@H](NC(=O)[C@@H]([C@H](Oc1ccc(C=O)cc1)c1ccccc1)N1CN(C)[C@@H](CC(C)C)C1=O)C(=O)OC` (mixture of isomers), the Activity (in the assay on Escherichia coli; with Candida dubliniensis; in the assay with Kocuria rhizophila; in the assay with Saccharomyces cerevisiae; in [1]; in the assay with Candida tropicalis) was below 50 µg throughout. In addition, the Activity (in the assay on Candida albicans; in the assay on Cryptococcus neoformans; with Klebsiella pneumoniae; in the assay with Staphylococcus aureus; in [2]) was below 50 µg in each case.
In the case of `CC[C@H](C)[C@H](NC(=O)[C@H]([C@@H](Oc1ccc(C=O)cc1)c1ccccc1)N1CN(C)[C@@H](CC(C)C)C1=O)C(=O)OC` (mixture of isomers), the Activity (in the assay on Escherichia coli; in the assay on Candida dubliniensis; in the assay with Kocuria rhizophila; with Saccharomyces cerevisiae; in assay [1]; in the assay on Candida tropicalis) was below 50 µg each time. In addition, the Activity (in the assay on Candida albicans; in the assay on Cryptococcus neoformans; with Klebsiella pneumoniae; in the assay with Staphylococcus aureus; in assay [2]) was below 50 µg each time.
As to `COC(=O)[C@H](Cc1ccccc1)NC(=O)[C@@H]([C@H](Oc1ccc(C=O)cc1)c1ccccc1)N1CN(C)[C@@H](CC(C)C)C1=O` (mixture of isomers), the Activity (in the assay with Escherichia coli; in the assay with Candida dubliniensis; in the assay with Kocuria rhizophila; in the assay on Saccharomyces cerevisiae; in [1]; in the assay on Candida tropicalis) was below 50 µg each time. Also, the Activity (in the assay on Candida albicans; with Cryptococcus neoformans; with Klebsiella pneumoniae; in the assay on Staphylococcus aureus; in assay [2]) was below 50 µg in each case.
